In ChEMBL document CHEMBL4425169 (ACS Med Chem Lett, 2016):

What was measured:
[1] = Cardiotoxicity in vagotomized cardiovascular dog model assessed as effect on PR interval at plasma concentration <= 11.6 uM at 1 to 7 mg/kg, iv administered during three sequential 30 min periods; format: toxicity, organism-based, Canis lupus familiaris; conditions: in vivo, 0.5 h
How it was run: (§1)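 Anesthetized, vagotomized dogs received IV infusions over sequential periods at 1, 2 and 7 mg/kg (10 mg/kg cumulative). Heart rate, mean arterial pressure and ECG intervals (PR, QRS, QT/QTc) were recorded predose and during each infusion period. Plasma concentrations were measured.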

[2] = Dose normalized AUC in dog at 2 mg/kg, po; format: ADME, organism-based, Canis lupus familiaris; conditions: in vivo
[3] = Oral bioavailability in rat at 2 mg/kg; format: ADME, organism-based; conditions: in vivo
How it was run: (§2)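 Rats dosed once at 1 mg/kg IV and, separately, 2 mg/kg PO, with n = 3. Derived parameters were plasma clearance, Vdss, dose-normalized oral AUC (μM·h·kg/mg), half-life, and oral bioavailability (F%).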

[4] = Half life in rat at 1 mg/kg, iv or 2 mg/kg, po; format: ADME, organism-based; conditions: in vivo; how it was run: as §2
[5] = Drug metabolism in human hepatocytes assessed as lactone hydrolysis at 1 uM measured at 120 mins; format: ADME, cell-based, Hepatocyte; conditions: read-out: Drug metabolism
Rattus norvegicus [6] = test: Antihypertensive activity in spontaneously hypertensive rat assessed as reduction in systolic blood pressure administered via oral gavage once daily for 4 days measured on day 4 by telemetry; format: functional, organism-based
Rattus norvegicus [7] = test: Antihypertensive activity in spontaneously hypertensive rat assessed as reduction in systolic blood pressure at 3 mg/kg via oral gavage qd administered for 4 days measured on day 4 by telemetry (reference value: 2.5 +/- 2.2 mmHg); format: functional
[8] = Volume of distribution at steady state in rhesus monkey at 1 mg/kg, iv or 2 mg/kg, po; format: ADME, organism-based, Macaca mulatta; conditions: in vivo, read-out: Vdss
Rattus norvegicus [9] = test: Diuretic activity in Sprague-Dawley rat at 3 mg/kg via oral gavage administered 30 mins prior to void induction by loading saline measured upto 4 hrs relative to vehicle treated control; format: functional
How it was run: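 Acute 4 h study in Sprague-Dawley rats after oral dosing, n = 5 per group. Urine volume and sodium and potassium excretion were expressed as fold increase over vehicle-treated animals. Significance was tested versus vehicle (p < 0.05 or p < 0.01).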

[10] = Cardiotoxicity in vagotomized cardiovascular dog model assessed as effect on QT/QTc interval at plasma concentration <= 11.6 uM at 1 to 7 mg/kg, iv administered during three sequential 30 min periods; format: toxicity, organism-based, Canis lupus familiaris; conditions: in vivo, 0.5 h; how it was run: as §1
Rattus norvegicus [11] = test: Antihypertensive activity in spontaneously hypertensive rat assessed as reduction in systolic blood pressure at 1 mg/kg via oral gavage qd administered for 4 days measured on day 4 by telemetry (reference value: 2.5 +/- 2.2 mmHg); format: functional
Rattus norvegicus [12] = test: Natriuretic activity in Sprague-Dawley rat at 0.3 mg/kg via oral gavage administered 30 mins prior to void induction by loading saline measured upto 4 hrs relative to vehicle treated control; format: functional
How it was run: (§3)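 Acute rat diuresis model in male-unspecified Sprague-Dawley rats, single oral dose, urine collected over 4 h. Urine volume, sodium excretion and potassium excretion expressed as fold increase over vehicle-treated controls; n = 5 per group; significance tested against vehicle.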

[13] = biological target: Somatostatin receptor type 1 (Homo sapiens, UniProt P30872); test: Inhibition of somatostatin receptor subtype 1 (unknown origin)
Somatostatin receptor type 1, sequence (P30872 whole entry): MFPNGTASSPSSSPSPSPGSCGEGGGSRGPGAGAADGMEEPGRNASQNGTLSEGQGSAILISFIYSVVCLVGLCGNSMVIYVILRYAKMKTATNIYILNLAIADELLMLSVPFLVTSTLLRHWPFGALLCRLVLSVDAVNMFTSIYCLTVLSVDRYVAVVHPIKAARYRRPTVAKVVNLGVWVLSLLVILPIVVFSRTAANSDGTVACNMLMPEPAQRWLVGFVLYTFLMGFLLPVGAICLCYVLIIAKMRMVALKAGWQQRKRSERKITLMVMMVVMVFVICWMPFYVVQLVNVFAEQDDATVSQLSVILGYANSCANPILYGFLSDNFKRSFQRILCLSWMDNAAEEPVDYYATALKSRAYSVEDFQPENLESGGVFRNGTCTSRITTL

[14] = Clearance in rat at 1 mg/kg, iv or 2 mg/kg, po; format: ADME, organism-based; conditions: in vivo; how it was run: as §2
Rattus norvegicus [15] = test: Natriuretic activity in Sprague-Dawley rat at 1 mg/kg via oral gavage administered 30 mins prior to void induction by loading saline measured upto 4 hrs relative to vehicle treated control; format: functional; how it was run: as §3
[16] = biological target: T1, Sodium-dependent serotonin transporter (Homo sapiens, UniProt P31645); test: Inhibition of [3H]-serotonin uptake at human SERT transfected in HEK293 cells; format: cell-based
T1 sequence (P31645 whole entry): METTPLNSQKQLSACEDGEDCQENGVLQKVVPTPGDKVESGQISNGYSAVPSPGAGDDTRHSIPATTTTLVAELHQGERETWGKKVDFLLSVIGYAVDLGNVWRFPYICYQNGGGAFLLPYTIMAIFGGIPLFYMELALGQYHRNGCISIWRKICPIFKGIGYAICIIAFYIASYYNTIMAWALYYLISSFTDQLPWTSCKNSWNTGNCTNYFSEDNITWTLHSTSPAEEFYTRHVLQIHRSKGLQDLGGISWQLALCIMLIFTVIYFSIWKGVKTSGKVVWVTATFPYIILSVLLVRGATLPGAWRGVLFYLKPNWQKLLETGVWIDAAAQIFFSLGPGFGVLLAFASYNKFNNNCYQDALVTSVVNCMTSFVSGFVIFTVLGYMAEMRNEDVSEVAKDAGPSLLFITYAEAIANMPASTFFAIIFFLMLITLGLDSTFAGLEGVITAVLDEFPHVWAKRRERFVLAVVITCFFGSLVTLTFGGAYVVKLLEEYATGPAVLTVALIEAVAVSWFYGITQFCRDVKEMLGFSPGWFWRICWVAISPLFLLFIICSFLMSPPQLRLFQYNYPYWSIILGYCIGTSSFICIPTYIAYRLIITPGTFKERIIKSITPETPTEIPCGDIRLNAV

[17] = Oral bioavailability in dog at 2 mg/kg; format: ADME, organism-based, Canis lupus familiaris; conditions: in vivo
[18] = Drug metabolism in human hepatocytes assessed as oxidation at 1 uM measured at 120 mins; format: ADME, cell-based, Hepatocyte; conditions: read-out: Drug metabolism
[19] = biological target: T2, Inward rectifier potassium channel 2 (Homo sapiens, UniProt P63252); test: Inhibition of Kir2.1 (unknown origin) upto 30 uM
T2 sequence (P63252 whole entry): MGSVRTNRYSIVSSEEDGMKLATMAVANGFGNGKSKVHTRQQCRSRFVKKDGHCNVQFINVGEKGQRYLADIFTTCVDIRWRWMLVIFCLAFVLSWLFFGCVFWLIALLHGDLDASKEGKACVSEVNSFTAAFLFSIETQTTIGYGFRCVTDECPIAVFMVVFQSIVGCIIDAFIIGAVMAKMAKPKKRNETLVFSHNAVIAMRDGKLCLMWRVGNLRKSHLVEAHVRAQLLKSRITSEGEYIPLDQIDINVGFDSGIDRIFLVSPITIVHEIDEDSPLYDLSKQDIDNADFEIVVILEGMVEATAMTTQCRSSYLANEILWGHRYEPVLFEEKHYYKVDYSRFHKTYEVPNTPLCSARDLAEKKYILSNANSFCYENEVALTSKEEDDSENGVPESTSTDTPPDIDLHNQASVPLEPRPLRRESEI

[20] = Clearance in rhesus monkey at 1 mg/kg, iv or 2 mg/kg, po; format: ADME, organism-based, Macaca mulatta; conditions: in vivo
[21] = Oral bioavailability in rhesus monkey at 2 mg/kg; format: ADME, organism-based, Macaca mulatta; conditions: in vivo
[22] = Half life in rhesus monkey at 1 mg/kg, iv or 2 mg/kg, po; format: ADME, organism-based, Macaca mulatta; conditions: in vivo
[23] = biological target: Voltage-dependent L-type calcium channel subunit alpha-1C (Homo sapiens, UniProt Q13936); test: Inhibition of Cav1.2 (unknown origin)
Voltage-dependent L-type calcium channel subunit alpha-1C, sequence (Q13936 whole entry): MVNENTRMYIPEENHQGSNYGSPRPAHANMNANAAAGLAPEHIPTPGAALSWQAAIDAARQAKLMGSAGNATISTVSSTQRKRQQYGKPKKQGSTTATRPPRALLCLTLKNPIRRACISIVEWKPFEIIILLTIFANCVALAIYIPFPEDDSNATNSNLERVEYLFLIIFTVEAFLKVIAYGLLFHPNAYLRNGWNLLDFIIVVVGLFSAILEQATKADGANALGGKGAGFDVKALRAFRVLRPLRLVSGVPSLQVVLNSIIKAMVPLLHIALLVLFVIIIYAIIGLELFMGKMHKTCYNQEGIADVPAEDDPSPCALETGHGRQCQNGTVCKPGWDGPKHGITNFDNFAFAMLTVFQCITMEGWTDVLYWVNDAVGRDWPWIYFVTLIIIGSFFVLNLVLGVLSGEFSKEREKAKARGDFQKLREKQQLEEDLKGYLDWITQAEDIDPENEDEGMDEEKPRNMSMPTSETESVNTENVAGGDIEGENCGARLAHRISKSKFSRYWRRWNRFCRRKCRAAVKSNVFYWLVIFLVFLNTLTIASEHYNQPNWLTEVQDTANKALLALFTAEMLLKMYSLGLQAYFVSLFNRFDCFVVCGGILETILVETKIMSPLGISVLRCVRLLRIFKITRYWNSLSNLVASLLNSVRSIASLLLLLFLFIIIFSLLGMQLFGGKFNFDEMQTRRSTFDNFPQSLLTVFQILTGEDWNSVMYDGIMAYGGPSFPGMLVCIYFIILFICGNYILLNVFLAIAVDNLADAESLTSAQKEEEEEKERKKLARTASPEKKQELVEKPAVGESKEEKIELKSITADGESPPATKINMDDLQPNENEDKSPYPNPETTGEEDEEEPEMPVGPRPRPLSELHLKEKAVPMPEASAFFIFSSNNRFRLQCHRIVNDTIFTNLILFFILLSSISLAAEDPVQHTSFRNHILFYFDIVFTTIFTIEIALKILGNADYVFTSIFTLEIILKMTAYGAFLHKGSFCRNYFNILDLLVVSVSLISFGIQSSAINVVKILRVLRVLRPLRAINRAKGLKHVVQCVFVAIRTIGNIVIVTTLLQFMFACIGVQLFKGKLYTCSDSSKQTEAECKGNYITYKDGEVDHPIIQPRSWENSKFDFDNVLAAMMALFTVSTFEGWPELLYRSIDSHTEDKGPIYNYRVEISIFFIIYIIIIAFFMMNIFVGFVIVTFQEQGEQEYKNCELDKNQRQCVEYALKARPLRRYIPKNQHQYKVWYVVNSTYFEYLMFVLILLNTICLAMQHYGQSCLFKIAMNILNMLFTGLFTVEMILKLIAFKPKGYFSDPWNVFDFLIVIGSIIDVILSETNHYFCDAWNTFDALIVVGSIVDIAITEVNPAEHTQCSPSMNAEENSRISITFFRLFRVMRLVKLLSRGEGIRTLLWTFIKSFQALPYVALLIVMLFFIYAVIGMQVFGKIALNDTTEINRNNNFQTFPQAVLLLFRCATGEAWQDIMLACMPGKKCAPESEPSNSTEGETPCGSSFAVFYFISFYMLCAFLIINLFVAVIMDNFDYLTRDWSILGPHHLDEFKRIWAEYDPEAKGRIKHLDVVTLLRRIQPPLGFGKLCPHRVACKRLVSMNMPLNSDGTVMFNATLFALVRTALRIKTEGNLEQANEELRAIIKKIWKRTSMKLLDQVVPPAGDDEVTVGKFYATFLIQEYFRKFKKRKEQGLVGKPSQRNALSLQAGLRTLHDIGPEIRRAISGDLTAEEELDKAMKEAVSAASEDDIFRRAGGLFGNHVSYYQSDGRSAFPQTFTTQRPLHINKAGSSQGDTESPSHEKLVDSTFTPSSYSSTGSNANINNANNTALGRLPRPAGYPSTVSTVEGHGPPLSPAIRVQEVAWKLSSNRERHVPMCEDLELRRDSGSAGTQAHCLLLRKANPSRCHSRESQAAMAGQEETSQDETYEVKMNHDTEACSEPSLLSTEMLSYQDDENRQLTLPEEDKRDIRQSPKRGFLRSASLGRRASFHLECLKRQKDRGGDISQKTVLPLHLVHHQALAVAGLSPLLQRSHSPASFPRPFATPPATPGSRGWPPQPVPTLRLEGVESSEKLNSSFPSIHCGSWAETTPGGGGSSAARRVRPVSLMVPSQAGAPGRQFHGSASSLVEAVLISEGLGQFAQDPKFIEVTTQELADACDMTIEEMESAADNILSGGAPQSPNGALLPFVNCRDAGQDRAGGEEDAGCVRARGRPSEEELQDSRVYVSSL

[24] = Dose normalized AUC in rhesus monkey at 2 mg/kg, po; format: ADME, organism-based, Macaca mulatta; conditions: in vivo
Rattus norvegicus [25] = test: Antihypertensive activity in spontaneously hypertensive rat assessed as reduction in systolic blood pressure at 10 mg/kg via oral gavage qd administered for 4 days measured on day 4 by telemetry (reference value: 2.5 +/- 2.2 mmHg); format: functional
Rattus norvegicus [26] = test: Kaliuretic activity in Sprague-Dawley rat at 0.3 mg/kg via oral gavage administered 30 mins prior to void induction by loading saline measured upto 4 hrs relative to vehicle treated control; format: functional; how it was run: as §3
[27] = Drug metabolism in bile duct cannulated rat assessed as lactone hydrolysis; format: ADME
[28] = Drug metabolism in monkey hepatocytes assessed as oxidation at 1 uM measured at 120 mins; format: ADME, cell-based, Macaca mulatta, Hepatocyte; conditions: rhesus monkey, 2 h
[29] = Drug metabolism in dog hepatocytes assessed as lactone hydrolysis at 1 uM measured at 120 mins; format: ADME, cell-based, Canis lupus familiaris, Hepatocyte; conditions: read-out: Drug metabolism
Rattus norvegicus [30] = test: Kaliuretic activity in Sprague-Dawley rat at 10 mg/kg via oral gavage administered 30 mins prior to void induction by loading saline measured upto 4 hrs relative to vehicle treated control; format: functional; how it was run: as §3
[31] = Half life in human; format: ADME
Cytochrome P450 3A4 = Cytochrome P450 3A4 (Homo sapiens, UniProt P08684); test: Reversible inhibition of human CYP3A4; format: ADME
Cytochrome P450 3A4, sequence (P08684 whole entry): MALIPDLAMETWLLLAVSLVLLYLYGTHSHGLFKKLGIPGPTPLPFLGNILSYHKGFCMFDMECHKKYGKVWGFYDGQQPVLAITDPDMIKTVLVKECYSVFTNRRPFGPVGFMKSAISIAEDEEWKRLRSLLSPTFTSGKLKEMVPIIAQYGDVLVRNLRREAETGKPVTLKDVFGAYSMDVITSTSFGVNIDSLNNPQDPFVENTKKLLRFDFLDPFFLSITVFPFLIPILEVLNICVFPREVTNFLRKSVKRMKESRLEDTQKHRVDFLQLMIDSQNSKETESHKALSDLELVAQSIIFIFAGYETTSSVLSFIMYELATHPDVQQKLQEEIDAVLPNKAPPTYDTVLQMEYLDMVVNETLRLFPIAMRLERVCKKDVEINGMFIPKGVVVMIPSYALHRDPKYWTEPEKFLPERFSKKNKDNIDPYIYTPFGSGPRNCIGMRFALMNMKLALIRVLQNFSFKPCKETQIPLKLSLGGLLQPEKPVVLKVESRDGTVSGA

[32] = Clearance in dog at 1 mg/kg, iv or 2 mg/kg, po; format: ADME, organism-based, Canis lupus familiaris; conditions: in vivo
Cytochrome P450 2C9 = Cytochrome P450 2C9 (Homo sapiens, UniProt P11712); test: Reversible inhibition of human CYP2C9; format: ADME
Cytochrome P450 2C9, sequence (P11712 whole entry): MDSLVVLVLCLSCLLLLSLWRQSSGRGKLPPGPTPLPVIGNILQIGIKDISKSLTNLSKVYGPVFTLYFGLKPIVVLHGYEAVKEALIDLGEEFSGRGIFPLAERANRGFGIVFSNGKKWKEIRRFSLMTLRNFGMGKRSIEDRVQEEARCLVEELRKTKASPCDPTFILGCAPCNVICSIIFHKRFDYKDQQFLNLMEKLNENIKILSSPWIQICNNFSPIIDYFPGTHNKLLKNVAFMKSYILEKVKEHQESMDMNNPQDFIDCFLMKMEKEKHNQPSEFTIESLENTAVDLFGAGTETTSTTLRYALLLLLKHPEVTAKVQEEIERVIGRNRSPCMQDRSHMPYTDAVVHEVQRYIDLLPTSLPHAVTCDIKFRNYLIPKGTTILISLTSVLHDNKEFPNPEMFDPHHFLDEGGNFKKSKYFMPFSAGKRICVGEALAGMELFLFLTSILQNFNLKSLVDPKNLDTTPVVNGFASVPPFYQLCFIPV

[33] = Drug metabolism in monkey hepatocytes assessed as lactone hydrolysis at 1 uM measured at 120 mins; format: ADME, cell-based, Macaca mulatta, Hepatocyte; conditions: rhesus monkey, read-out: Drug metabolism
[34] = biological target: T1, Sodium-dependent serotonin transporter; test: Inhibition of human SERT

Cc1c([C@@H](O)CN2CCN(C[C@H](O)c3ccc4c(c3C)COC4=O)CC2)ccc2c1COC2=O [MK-7145]
Activity [1]: Non-Toxic | AUC/dose [2]: 0.32 µM·kg·h/mg | bioavailability [3]: 21% | half-life [4]: 1.1 h | metabolised at 2 h, 1 µM [5]: < 1% | Activity (Rattus norvegicus [6]): Dose-dependent effect | Activity (Rattus norvegicus [7]): 12.4 mmHg | Vd [8]: 6.7 L/kg | fold change (FC) (Rattus norvegicus [9]): 9 | Activity [10]: Non-Toxic | Activity (Rattus norvegicus [11]): 9.4 mmHg | fold change (FC) (Rattus norvegicus [12]): 6.2 | IC50 [13]: 2630 nM | clearance [14]: 56 mL/min/kg | fold change (FC) (Rattus norvegicus [15]): 8.6 | IC50 [16]: 2400 nM | bioavailability [17]: 51% | metabolised at 2 h, 1 µM [18]: 15 to 37% | inhibition (INH) [19]: Not Active | clearance [20]: 29 mL/min/kg | bioavailability [21]: 25% | half-life [22]: 4 h | IC50 [23]: > 30000 nM | AUC/dose [24]: 0.3 µM·kg·h/mg | Activity (Rattus norvegicus [25]): 19.9 mmHg | fold change (FC) (Rattus norvegicus [26]): 2.1 | Drug metabolism [27]: Metabolite_Detected | Drug metabolism [28]: 15 to 37% | metabolised at 2 h, 1 µM [29]: < 1% | fold change (FC) (Rattus norvegicus [30]): 1.7 | half-life [31]: 5 h | IC50 (Cytochrome P450 3A4): > 50000 nM | clearance [32]: 56 mL/min/kg | IC50 (Cytochrome P450 2C9): > 50000 nM | metabolised at 2 h, 1 µM [33]: < 1% | IC50 [34]: 120 nM
